# Measured values: ChEMBL document CHEMBL4308915, “Synthesis of novel pyrazoline derivatives and the evaluation of death mechanisms involved in their antileukemic activity” (Bioorg Med Chem, 2019)
# Active and inactive are the calls of the source. No cut-off for these calls is given here.
# Assays:
# K562 [1] = assay: Cytotoxicity against human K562 cells assessed as reduction in cell viability after 24 hrs by MTT assay; format: functional, cell-based; settings: K562, 24 h
# Outline: (§1)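 MTT viability after 24 h exposure. Cells seeded at 5x10^4 per well and tested at 1-100 µM. Optical density of untreated cells set as 100% viable. IC50 derived by curve fitting. PBMC from healthy non-smoking volunteers, isolated by Ficoll-Hypaque.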
# Jurkat [2] = assay: Cytotoxicity against human Jurkat cells assessed as reduction in cell viability after 24 hrs by MTT assay; format: functional, cell-based; outline: as §1
# Daudi [3] = assay: Cytotoxicity against human Daudi cells assessed as reduction in cell viability after 24 hrs by MTT assay; format: functional, cell-based; outline: as §1
# B16-F10 [4] = assay: Cytotoxicity against mouse B16F10 cells assessed as reduction in cell viability after 24 hrs by MTT assay; format: functional, cell-based; settings: B16-F10, 24 h; outline: as §1
# K562 [5] = assay: Cytotoxicity against human K562 cells assessed as reduction in cell viability after 48 hrs by MTT assay; format: functional, cell-based; settings: K562, 48 h
# Jurkat [6] = assay: Cytotoxicity against human Jurkat cells assessed as reduction in cell viability after 48 hrs by MTT assay; format: functional, cell-based
# Daudi [7] = assay: Cytotoxicity against human Daudi cells assessed as reduction in cell viability after 48 hrs by MTT assay; format: functional, cell-based
# B16-F10 [8] = assay: Cytotoxicity against mouse B16F10 cells assessed as reduction in cell viability after 48 hrs by MTT assay; format: functional, cell-based; settings: B16-F10, 48 h
# PBMC [9] = assay: Cytotoxicity against human PBMC assessed as reduction in cell viability after 48 hrs by MTT assay; format: cell-based
# Jurkat [10] = assay: Cytotoxicity against human Jurkat cells assessed as reduction in cell viability after 72 hrs by MTT assay; format: functional, cell-based
# Daudi [11] = assay: Cytotoxicity against human Daudi cells assessed as reduction in cell viability after 72 hrs by MTT assay; format: functional, cell-based
# PBMC [12] = assay: Cytotoxicity against human PBMC assessed as reduction in cell viability after 72 hrs by MTT assay; format: cell-based
# [13] = Selectivity index, ratio of IC50 for human PBMC to IC50 for human Daudi cells after 24 hrs
# Outline: (§2)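 MTT viability after 24 h exposure to 1-100µM; untreated control OD taken as 100%. IC50 by curve fitting in each line and in PBMC from six healthy donors (Ficoll-Hypaque). SI = IC50 PBMC / IC50 tumor line; SI ≥5 high, 2–5 moderate, <2 low.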
# [14] = Selectivity index, ratio of IC50 for human PBMC to IC50 for mouse B16F10 cells after 24 hrs; format: toxicity; settings: PBMC versus B16F10 cells, read-out: Ratio IC50; outline: as §2
# [15] = Hemolytic activity in human RBC at 3 times IC50 relative to control; format: ADME, cell-based, Erythrocyte; settings: red blood cells (erythrocytes), read-out: Activity
# Outline: (§3)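 RBC from healthy non-smoking volunteers incubated with increasing concentrations of the selected pyrazolines. Saline served as the 0% lysis control and distilled water as the 100% lysis control. Percent hemolysis calculated relative to these controls.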
# [16] = Hemolytic activity in human RBC at 9 times IC50 relative to control; format: ADME, cell-based, Erythrocyte; settings: red blood cells (erythrocytes), read-out: Activity; outline: as §3
# [17] = Hemolytic activity in human RBC at 12 times IC50 relative to control; format: ADME, cell-based, Erythrocyte; settings: red blood cells (erythrocytes), read-out: Activity; outline: as §3
# [18] = Hemolytic activity in human RBC at 15 times IC50 relative to control; format: ADME, cell-based, Erythrocyte; settings: red blood cells (erythrocytes), read-out: Activity; outline: as §3
# K562 [19] = assay: Cell cycle arrest in human K562 cells assessed as increase in accumulation at G0/G1 phase at 32 uM after 12 hrs by propidium iodide/RNAse staining based flow cytometric analysis relative to control; format: functional
# Jurkat [20] = assay: Antiproliferative activity against human Jurkat cells assessed as reduction in KI-67 expression at 30.08 uM after 12 hrs by flow cytometric analysis; format: functional, cell-based
# K562 [21] = assay: Antiproliferative activity against human K562 cells assessed as reduction in KI-67 expression at 32 uM after 12 hrs by flow cytometric analysis; format: functional, cell-based
# K562 [22] = assay: Induction of apoptosis in human K562 cells assessed as increase in chromatin condensation at 32 uM by acridine orange/ethidium bromide staining-based fluorescence microscopic analysis; format: functional, cell-based
# K562 [23] = assay: Induction of apoptosis in human K562 cells assessed as increase in loss of membrane integrity at 32 uM by acridine orange/ethidium bromide staining-based fluorescence microscopic analysis; format: functional, cell-based
# Jurkat [24] = assay: Induction of apoptosis in human Jurkat cells assessed as increase in membrane blebbing at 30.08 uM by acridine orange/ethidium bromide staining-based fluorescence microscopic analysis; format: functional, cell-based
# Jurkat [25] = assay: Induction of apoptosis in human Jurkat cells assessed as increase in chromatin condensation at 30.08 uM by acridine orange/ethidium bromide staining-based fluorescence microscopic analysis; format: functional, cell-based
# Jurkat [26] = assay: Induction of apoptosis in human Jurkat cells assessed as increase in loss of membrane integrity at 30.08 uM by acridine orange/ethidium bromide staining-based fluorescence microscopic analysis; format: functional, cell-based
# Jurkat [27] = assay: Induction of apoptosis in human Jurkat cells at 30.08 uM after 12 hrs by Annexin-V FITC staining-based flow cytometry relative to control; format: functional
# K562 [28] = assay: Induction of apoptosis in human K562 cells assessed as increase in Bax expression at 32 uM after 12 hrs by flow cytometric analysis relative to control; format: functional
# Jurkat [29] = assay: Induction of apoptosis in human Jurkat cells assessed as increase in Bax expression at 30.08 uM after 12 hrs by flow cytometric analysis relative to control; format: functional
# K562 [30] = assay: Induction of apoptosis in human K562 cells assessed as decrease in Bcl2 expression at 32 uM after 12 hrs by flow cytometric analysis relative to control; format: functional; set-up: scale not given: the % may be the effect or the level left
# K562 [31] = assay: Induction of apoptosis in human K562 cells assessed as reduction in cells with intact mitochondrial membrane potential at 32 uM after 12 hrs by flow cytometric analysis relative to control; format: functional; set-up: scale not given: the % may be the effect or the level left
# Jurkat [32] = assay: Induction of apoptosis in human Jurkat cells assessed reduction in cells with intact mitochondrial membrane potential at 30.08 uM after 12 hrs by flow cytometric analysis relative to control; format: functional; set-up: scale not given: the % may be the effect or the level left
# K562 [33] = assay: Induction of apoptosis in human K562 cells assessed as decrease in survivin level at 32 uM after 12 hrs by flow cytometric analysis relative to control; format: functional
# Jurkat [34] = assay: Induction of apoptosis in human Jurkat cells assessed as decrease in survivin level at 30.08 uM after 12 hrs by flow cytometric analysis relative to control; format: functional
# Jurkat [35] = assay: Induction of apoptosis in human Jurkat cells assessed as increase in AIF release at 30.08 uM after 12 hrs by flow cytometric analysis relative to control; format: functional
# K562 [36] = assay: Induction of apoptosis in human K562 cells assessed as increase in FasR expression at 32 uM after 12 hrs by flow cytometric analysis relative to control; format: functional
# K562 [37] = assay: Induction of apoptosis in human K562 cells assessed as increase in caspase-3 expression at 32 uM after 12 hrs by flow cytometric analysis relative to control; format: functional
# Jurkat (human) = assay: Induction of apoptosis in human Jurkat cells assessed as increase in AIF release at 30.08 uM after 12 hrs by flow cytometric analysis relative to control
# Jurkat [38] = assay: Induction of apoptosis in human Jurkat cells assessed as decrease in Bcl2 expression at 30.08 uM after 12 hrs by flow cytometric analysis relative to control; set-up: scale not given: the % may be the effect or the level left
smiles,measurement,setting,value
COc1cc(C2=NN(C(C)=O)C(c3ccc(Br)cc3)C2)cc(OC)c1OC (centres undefined),IC50,K562 [1],32 µM
same,IC50,Jurkat [2],30.8 µM
same,IC50,Daudi [3],49.8 µM
same,IC50,B16-F10 [4],98.7 µM
same,IC50,K562 [5],16.2 µM
same,IC50,Jurkat [6],17.2 µM
same,IC50,Daudi [7],34.8 µM
same,IC50,B16-F10 [8],72.7 µM
same,IC50,PBMC [9],287 µM
same,IC50,Jurkat [10],15.6 µM
same,IC50,Daudi [11],33 µM
same,IC50,PBMC [12],118 µM
same,Ratio IC50,[13],6.8
same,selectivity ratio at 24 h,[14],3.4
same,hemolysis at 3 times IC50,[15],1.6%
same,hemolysis at 9 times IC50,[16],6%
same,hemolysis at 12 times IC50,[17],12.9%
same,hemolysis at 15 times IC50,[18],15.8%
same,Activity,K562 [19],8%
same,Activity,Jurkat [20],Active
same,Activity,K562 [21],Active
same,Activity,K562 [22],Active
same,Activity,K562 [23],Active
same,Activity,Jurkat [24],Active
same,Activity,Jurkat [25],Active
same,Activity,Jurkat [26],Active
same,Activity,Jurkat [27],24.6%
same,Activity,K562 [28],15.8%
same,Activity,Jurkat [29],101.4%
same,Activity,K562 [30],13.4%
same,Activity,K562 [31],25.3%
same,Activity,Jurkat [32],32.9%
same,Activity,K562 [33],21.2%
same,Activity,Jurkat [34],10.7%
same,Activity,Jurkat [35],33.2%
same,Activity,K562 [36],21.3%
same,Activity,K562 [37],20%
same,Activity,Jurkat (human),33.2%
same,Activity,Jurkat [38],12.9%
